From ChEMBL document CHEMBL3734694, “Design, synthesis, and anticancer evaluation of long-chain alkoxylated mono-carbonyl analogues of curcumin” (Eur J Med Chem, 2015)
≈ marks a conversion by molar mass, not a printed value. Calls of active or inactive are those of the source. The calls are words filed in the database; no cut-off is given here.

Key:
[1] = Antitumor activity against human SGC7901 cells xenografted in nude mouse at 100 mg/kg, po qd for 23 days; format: functional; conditions: SGC-7901, po, 552 h
Method in brief: (§1)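 SGC7901 xenograft: female nude mice, 8 weeks old, given 10 million cells s.c. At about 40 mm³, randomized to 0.5% CMCNA vehicle or oral daily doses for 23 consecutive days. Calipers every 2 days; volume = π/6 × large diameter × (small diameter)². %ΔT/ΔC determined. Tumours weighed after sacrifice on the final day. Mean ± SEM; Student's t-test.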

[2] = system: Mus musculus; assay: Toxicity in po dosed nude mouse xenografted with human SGC7901 cells assessed as drug tolerability by measuring clinical parameters at 50 and 100 mg/kg, po qd for 23 days; format: organism-based, SGC-7901; conditions: in vivo, 552 h
Method in brief: (§2)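 Female nude mice (8 weeks) bearing s.c. SGC7901 tumours (10 million cells injected) of about 40 mm³. Given 0.5% CMCNA vehicle or 50 or 100 mg/kg/day orally for 23 consecutive days. Observed daily. Body weights monitored for the duration of the study.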

[3] = Cytotoxicity against human MGC803 cells assessed as inhibition of cell proliferation incubated for 72 hrs by MTS assay; format: functional, cell-based; conditions: MGC-803, 72 h
Method in brief: (§3)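 Cells in RPMI-1640 with 10% heat-inactivated FBS at 37°C, 5% CO2. Seeded at 4000 cells/well in triplicate and attached overnight. Exposed to various concentrations for 72 h. MTS added for a further 4 h; absorbance at 490 nm. IC50 = concentration for 50% growth inhibition, as mean ± SEM of three independent tests.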

[4] = Cytotoxicity against human SGC7901 cells assessed as inhibition of cell proliferation incubated for 72 hrs by MTS assay; format: functional, cell-based; conditions: SGC-7901, 72 h; method in brief: as §3
[5] = system: SGC-7901; assay: Antitumor activity against human SGC7901 cells xenografted in po dosed nude mouse assessed as decrease in tumor weight administered as once daily for 23 days; format: functional, organism-based; method in brief: as §1
[6] = system: Mus musculus; assay: Toxicity in po dosed nude mouse xenografted with human SGC7901 cells assessed as loss of body weight at 50 and 100 mg/kg, po qd for 23 days; format: organism-based, SGC-7901; conditions: in vivo, 552 h; method in brief: as §2
[7] = system: SGC-7901; assay: Antitumor activity against human SGC7901 cells xenografted in nude mouse assessed as increase in cleaved caspase-3 at 50 and 100 mg/kg, po qd for 23 days by DAB substrate-chromogen staining-based immunohistochemistry; format: functional, organism-based
Method in brief: (§4)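 Female nude mice, eight weeks old, injected s.c. with 10 million SGC7901 cells. At about 40 mm³, randomized to 0.5% CMCNA vehicle or daily oral dosing for 23 consecutive days. Tumour halves fixed in 4% paraformaldehyde. 5 μm sections, citrate antigen retrieval. Primary antibody overnight at 4°C (anti-Ki67 1:50, cleaved caspase-3 1:100), then HRP secondary 1:100 for 2 h at 37°C. DAB stain, hematoxylin counterstain.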

[8] = system: SGC-7901; assay: Induction of apoptosis in human SGC7901 cells assessed as decrease in procaspase-3 fragments at 2.5 to 10 uM incubated for 24 hrs by immunoblotting; format: functional, cell-based
Method in brief: (§5)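 SGC7901 cells treated 24 h at 2.5, 5 or 10 μM. Lysed on ice for 30 min; 60 µg protein run on 10% SDS-PAGE and transferred to PVDF. Blocked in 5% milk. Primary antibodies (cleaved PARP, pro-caspase-3, Bcl-2) overnight at 4°C, HRP secondary 1:300 for 1 h at room temperature. ECL detection. Three experiments.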

[9] = Cytotoxicity against human SGC7901 cells assessed as inhibition of cell proliferation at 10 uM incubated for 72 hrs by MTS assay; format: functional; conditions: SGC-7901, 72 h
Method in brief: (§6)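 Single-concentration MTS screen at 10 μM. Cells in RPMI-1640 with 10% FBS, seeded at 4000 cells/well in triplicate, attached overnight, then exposed for 72 h at 37°C, 5% CO2. MTS for 4 h; absorbance 490 nm. Reported as % inhibition.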

[10] = Cytotoxicity against human SW620 cells assessed as inhibition of cell proliferation incubated for 72 hrs by MTS assay; format: functional, cell-based; conditions: SW-620, 72 h; method in brief: as §3
[11] = system: SGC-7901; assay: Induction of apoptosis in human SGC7901 cells assessed as necrotic cells and late apoptotic cells incubated for 30 hrs by PI and Annexin V-FITC-based flow cytometric analysis; format: functional, cell-based
Method in brief: (§7)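 SGC7901 cells grown to 80% confluency in 6-well plates, then treated 30 h with 2.5, 5 or 10 μM. DMSO negative control. Cells washed in ice-cold PBS and stained with FITC-Annexin V and PI in binding buffer. Read by flow cytometry: UR = necrotic/late apoptotic, LR = early apoptotic. Three separate experiments.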

[12] = Cytotoxicity against human SW620 cells assessed as inhibition of cell proliferation at 10 uM incubated for 72 hrs by MTS assay; format: functional; conditions: SW-620, 72 h; method in brief: as §6
[13] = system: CT26; assay: Cytotoxicity against mouse CT26 cells assessed as inhibition of cell proliferation incubated for 72 hrs by MTS assay; format: functional, cell-based; conditions: CT26, 72 h; method in brief: as §3
[14] = system: SGC-7901; assay: Antitumor activity against human SGC7901 cells xenografted in nude mouse assessed as decrease cell proliferation at 50 and 100 mg/kg, po qd for 23 days by Ki67 staining-based immunohistochemistry; format: functional, organism-based; method in brief: as §4
[15] = system: SGC-7901; assay: Induction of apoptosis in human SGC7901 cells assessed as increase in cleaved PARP incubated for 24 hrs by immunoblotting; format: functional, cell-based; method in brief: as §5
[16] = system: CT26; assay: Cytotoxicity against mouse CT26 cells at 10 uM assessed as inhibition of cell proliferation incubated for 72 hrs by MTS assay; format: functional; conditions: CT26, 72 h; method in brief: as §6
[17] = system: SGC-7901; assay: Induction of apoptosis in human SGC7901 at 10 uM incubated for 30 hrs by PI and Annexin V-FITC-based flow cytometric analysis; format: functional; method in brief: as §7
[18] = Cytotoxicity against human MGC803 cells assessed as inhibition of cell proliferation at 10 uM incubated for 72 hrs by MTS assay; format: functional; conditions: MGC-803, 72 h; method in brief: as §6
[19] = Solubility of compound in water
[20] = system: SGC-7901; assay: Induction of apoptosis in human SGC7901 cells assessed as decrease in BCL2 expression at 2.5 to 10 uM incubated for 24 hrs by immunoblotting; format: functional, cell-based; method in brief: as §5
[21] = Cytotoxicity against human GES-1 cells assessed as inhibition of cell proliferation incubated for 72 hrs by MTS assay; format: functional, cell-based; conditions: GES1, 72 h; method in brief: as §3

**Q.** What does the source list for `COc1ccccc1/C=C/C(=O)/C=C/c1ccc(OCCCN2CCOCC2)c(OC)c1`?
**A.** inhibition in vivo at 100 mg/kg [1]: 48%; Activity [2]: Non-toxic; IC50 [3]: 2.18 µM; IC50 [4]: 1.91 µM; inhibition [5]: Dose-dependent effect; Activity [6]: Non-toxic; Activity [7]: Active; Activity [8]: Active; inhibition at 10 µM [9]: 75.3%; IC50 [10]: 1.22 µM; Activity [11]: Dose-dependent effect; inhibition at 10 µM [12]: 105%; IC50 [13]: 2.56 µM; Activity [14]: Active; Activity [15]: Dose-dependent effect; inhibition at 10 µM [16]: 104%; Activity [17]: 50%; inhibition at 10 µM [18]: 80.3%; solubility [19]: 0.0212 mg/mL (≈ 48.5 µM); Activity [20]: Active; IC50 [21]: 2.62 µM
